Test results taken from ChEMBL document CHEMBL2440062, “New nucleotide-competitive non-nucleoside inhibitors of terminal deoxynucleotidyl transferase: discovery, characterization, and crystal structure in complex with the target” (J Med Chem, 2013).
pIC50, pKi: −log10 of the molar value. Activity calls are given as the source filed them. The calls are words filed in the database; no cut-off is given here.

What was measured:
[1] = system: HeLa; test: Cytotoxicity against TdT-deficient human HeLa cells assessed as growth inhibition after 24 to 48 hrs by MTT assay; assay type: cell-based
In short: (§1)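 MOLT-4 cells were grown in RPMI-1640 and HeLa cells in DMEM, with 10% FCS at 37 °C. Cells were seeded at 10^5 per well, given 24 h to attach, then exposed to compounds (0.1–100 range) for 24 or 48 h. MTT at 1 mg/mL was added for 2 h at 37 °C, formazan was dissolved in DMSO, and absorbance read at 550 nm versus 0.5% DMSO vehicle. IC50 was obtained by regression, in triplicate.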

[2] = system: MOLT-4; test: Cytotoxicity against human MOLT4 cells overexpressing TdT assessed as growth inhibition after 24 to 48 hrs by MTT assay; assay type: functional, cell-based; in short: as §1
[3] = species on record: Homo sapiens; test: Binding affinity to human TdT/DNA/dNTP ternary complex
In short: (§2)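 Association (kon) and dissociation (koff) rates measured for binding to binary enzyme–DNA and ternary enzyme–DNA–dNTP complexes of TdT.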

[4] = species on record: Homo sapiens; test: Binding affinity to human TdT/DNA binary complex; in short: as §2
[5] = target: T1, DNA nucleotidylexotransferase (Homo sapiens, UniProt P04053); test: Non-competitive inhibition of human TdT using 3'-OH as substrate
T1 sequence (P04053 whole entry): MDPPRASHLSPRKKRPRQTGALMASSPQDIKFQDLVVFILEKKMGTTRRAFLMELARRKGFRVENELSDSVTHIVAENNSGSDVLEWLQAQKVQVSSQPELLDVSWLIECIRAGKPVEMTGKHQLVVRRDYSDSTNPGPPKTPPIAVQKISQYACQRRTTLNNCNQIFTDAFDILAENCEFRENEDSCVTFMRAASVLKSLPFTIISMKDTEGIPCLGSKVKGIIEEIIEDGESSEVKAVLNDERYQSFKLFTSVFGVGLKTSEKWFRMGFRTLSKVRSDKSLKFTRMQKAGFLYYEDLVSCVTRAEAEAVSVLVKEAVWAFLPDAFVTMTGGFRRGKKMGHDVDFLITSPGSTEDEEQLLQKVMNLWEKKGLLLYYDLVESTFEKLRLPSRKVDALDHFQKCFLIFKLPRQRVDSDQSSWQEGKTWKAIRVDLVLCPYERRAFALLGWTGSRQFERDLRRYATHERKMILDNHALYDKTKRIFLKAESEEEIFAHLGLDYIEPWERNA

[6] = target: T1, DNA nucleotidylexotransferase; test: Competitive inhibition of human TdT using TTP as substrate
In short: (§3)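 TdT was from Trevigen. TCA-precipitated radioactivity was counted. ID50 came from dose–response fitting. For kinetics, DNA or dNTP was varied at increasing inhibitor, and Ki was obtained via Cheng–Prusoff for a competitive model.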

[7] = target: DNA polymerase beta (Homo sapiens, UniProt P06746); test: Inhibition of human recombinant DNA polymerase beta
[8] = target: T2, DNA polymerase lambda (Homo sapiens) (UniProt Q9UGP5); test: Inhibition of human recombinant full length DNA polymerase lambda TdT-like activity using [3H]dNTP as substrate after 10 mins by scintillation counting analysis
T2 sequence (whole entry): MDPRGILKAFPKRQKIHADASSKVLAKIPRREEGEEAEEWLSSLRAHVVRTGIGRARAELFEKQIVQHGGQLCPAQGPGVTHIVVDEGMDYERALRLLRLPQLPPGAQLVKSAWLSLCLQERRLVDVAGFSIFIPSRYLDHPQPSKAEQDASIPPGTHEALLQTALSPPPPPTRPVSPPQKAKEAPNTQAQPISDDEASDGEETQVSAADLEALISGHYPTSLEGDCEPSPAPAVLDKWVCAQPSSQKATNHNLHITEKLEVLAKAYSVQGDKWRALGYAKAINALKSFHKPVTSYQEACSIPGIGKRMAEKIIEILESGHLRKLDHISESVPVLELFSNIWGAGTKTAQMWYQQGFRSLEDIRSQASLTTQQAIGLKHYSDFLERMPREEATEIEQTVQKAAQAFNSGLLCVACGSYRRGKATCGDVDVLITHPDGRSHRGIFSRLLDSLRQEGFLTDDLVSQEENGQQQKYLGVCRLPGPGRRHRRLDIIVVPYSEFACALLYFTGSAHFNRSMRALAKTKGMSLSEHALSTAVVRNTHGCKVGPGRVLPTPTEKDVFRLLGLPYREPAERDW
In short: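 Full-length recombinant human pol λ (>90% pure) was tested for template-independent activity. Acid-insoluble radioactivity was counted, and ID50 came from dose–response fitting.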

[9] = target: T2, DNA polymerase lambda (Homo sapiens); test: Inhibition of human recombinant full length DNA polymerase lambda using [3H]dTTP as substrate and 10 poly(dA)/oligo(dT) as template-primer after 15 mins by scintillation counting analysis
In short: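 Recombinant full-length human pol λ at 50 nM was assayed with 0.2 μM poly(dA)/oligo(dT)10:1 (3′-OH ends) and 5 μM [3H]dTTP (5 Ci/mmol). Incubation was 15 min at 37 °C. TCA precipitates were scintillation counted.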

[10] = target: T1, DNA nucleotidylexotransferase; test: Inhibition of human recombinant TdT using [3H]dNTP as substrate after 10 mins by scintillation counting analysis; in short: as §3
[11] = system: HeLa; test: Induction of apoptosis in TdT-deficient human HeLa cells assessed as caspase-3 cleavage by Western blot analysis; assay type: cell-based
In short: (§4)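 1 × 10^6 cells were incubated with or without compound, then lysed in cold buffer (50 mM Tris, 150 mM NaCl, 10 mM EDTA, 1% Triton) with protease inhibitors. Equal protein was run on 8–12% SDS-PAGE and blotted to nitrocellulose. Membranes were probed overnight at 4 °C with antibodies to cyclin E2, cyclin A, p53 or caspase 3, detected by HRP/ECL, and normalized to actin by densitometry.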

[12] = system: MOLT-4; test: Induction of apoptosis in human MOLT4 cells overexpressing TdT assessed as caspase-3 cleavage by Western blot analysis; assay type: functional, cell-based; in short: as §4
[13] = system: MOLT-4; test: Upregulation of p53 protein expression in human MOLT4 cells overexpressing TdT at IC50 after 30 hrs by Western blot analysis; assay type: functional, cell-based; in short: as §4
[14] = system: MOLT-4; test: Downregulation of cyclin A protein expression in human MOLT4 cells overexpressing TdT at 30 to 50 uM by Western blot analysis; assay type: functional, cell-based; in short: as §4
[15] = system: HeLa; test: Cell cycle arrest in TdT-deficient human HeLa cells at 30 uM after 24 hrs by propidium iodide staining-based FACS flow cytometric analysis; assay type: ADME
In short: (§5)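 Cells at 2.5 × 10^5 cells/mL were treated 24 h with compound or vehicle. They were washed in PBS, trypsinized, and stained 30 min at 4 °C in the dark with 0.1% sodium citrate, 0.1% Triton X-100 and propidium iodide. Analysis was by FACScan flow cytometry, giving the percentage of cells in G0/G1, S and G2/M.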

[16] = system: MOLT-4; test: Cell cycle arrest in human MOLT4 cells overexpressing TdT assessed as decrease of cells in G1 phase at 30 uM after 24 hrs by propidium iodide staining-based FACS flow cytometric analysis relative to vehicle-treated control; assay type: functional; design: scale not given: the % may be the effect or the level left; in short: as §5
[17] = system: MOLT-4; test: Cell cycle arrest in human MOLT4 cells overexpressing TdT assessed as accumulation at S phase at 30 uM after 24 hrs by propidium iodide staining-based FACS flow cytometric analysis relative to vehicle-treated control; assay type: functional; in short: as §5
[18] = system: HeLa; test: Downregulation of cyclin E protein expression in TdT-deficient human HeLa cells at 30 uM by Western blot analysis; assay type: ADME, cell-based; in short: as §4
[19] = system: MOLT-4; test: Downregulation of cyclin E protein expression in human MOLT4 cells overexpressing TdT at 30 uM by Western blot analysis; assay type: functional, cell-based; in short: as §4
[20] = system: HeLa; test: Cell cycle arrest in TdT-deficient human HeLa cells assessed as decrease of cells in G2 phase at 30 uM after 24 hrs by propidium iodide staining-based FACS flow cytometric analysis relative to vehicle-treated control; assay type: ADME; design: scale not given: the % may be the effect or the level left; in short: as §5
[21] = system: HeLa; test: Cell cycle arrest in TdT-deficient human HeLa cells assessed as accumulation at G1 phase at 30 uM after 24 hrs by propidium iodide staining-based FACS flow cytometric analysis relative to vehicle-treated control; assay type: ADME; in short: as §5
[22] = system: MOLT-4; test: Cell cycle arrest in human MOLT4 cells overexpressing TdT assessed as accumulation at G1 phase at 30 uM after 24 hrs by propidium iodide staining-based FACS flow cytometric analysis relative to vehicle-treated control; assay type: functional; in short: as §5
[23] = system: MOLT-4; test: Cell cycle arrest in human MOLT4 cells overexpressing TdT assessed as decrease of cells in G2 phase at 30 uM after 24 hrs by propidium iodide staining-based FACS flow cytometric analysis relative to vehicle-treated control; assay type: functional; design: scale not given: the % may be the effect or the level left; in short: as §5
[24] = system: MOLT-4; test: Downregulation of cyclin A protein expression in human MOLT4 cells overexpressing TdT at 30 uM by Western blot analysis; assay type: functional, cell-based; in short: as §4

| SMILES | inhibition [3] | inhibition [4] | pKi [5] | pKi [6] | pIC50 [7] | ID50 [8] [µM] | ID50 [9] [µM] | ID50 [10] [µM] | pIC50 [1] | pIC50 [2] | other results |
| --- | --- | --- | --- | --- | --- | --- | --- | --- | --- | --- | --- |
| O=C(/C=C/c1cn(Cc2ccc(O)cc2)c2ccccc12)CC(=O)C(=O)O | inactive | Active | 6.30 | 6.35 | < 4.40 | > 40 | > 40 | 0.9 | < 4.40 | 4.70 | – |
| CCCCn1cc(/C=C/C(=O)CC(=O)C(=O)O)c2ccccc21 | – | – | – | – | < 4.40 | > 40 | > 40 | 26 | 4.52 | 4.52 | Activity [18]: Toxic; Activity [19]: Active; Activity [20]: 10%; Activity [21]: 20%; Activity [22]: 20%; Activity [23]: 10% |
| O=C(/C=C/c1cn(Cc2ccc(Cl)cc2)c2ccccc12)CC(=O)C(=O)O | – | – | – | – | < 4.40 | > 40 | > 40 | 10 | < 4.40 | 4.72 | – |
| C=C(C)Cn1cc(/C=C/C(=O)CC(=O)C(=O)O)c2ccccc21 | – | – | – | – | < 4.40 | 40 | > 40 | 2.5 | 4.40 | 4.40 | – |
| CN(C)C(=O)Cn1cc(/C=C/C(=O)CC(=O)C(=O)O)c2ccccc21 | – | – | – | – | < 4.40 | 40 | > 40 | 8.9 | < 4.40 | < 4.40 | – |
| O=C(/C=C/c1cn(-c2ccccc2)c2ccccc12)CC(=O)C(=O)O | – | – | – | – | < 4.40 | 2 | > 50 | 47 | < 4.40 | < 4.40 | – |

Continued, in another order:

| inhibition [3] | inhibition [4] | pKi [5] | pKi [6] | pIC50 [7] | ID50 [8] [µM] | ID50 [9] [µM] | ID50 [10] [µM] | SMILES | pIC50 [1] | pIC50 [2] | other results |
| --- | --- | --- | --- | --- | --- | --- | --- | --- | --- | --- | --- |
| inactive | Active | 5.77 | 5.82 | < 4.40 | > 40 | > 40 | 4.7 | CCOC(=O)C(=O)CC(=O)/C=C/c1cc(C(=O)c2ccc(C#N)cc2)c[nH]1 | < 4.40 | 4.52 | Activity [11]: Non-toxic; Activity [12]: Active; Activity [13]: Active; Activity [14]: Active; Activity [15]: Non-toxic; Activity [16]: 30%; Activity [17]: 44% |
| inactive | Active | 6.40 | 6.30 | < 4.40 | 27 | > 40 | 1.7 | O=C(/C=C/c1cc(C(=O)c2ccccc2F)c[nH]1)CC(=O)C(=O)O | < 4.40 | 4.70 | – |
| – | – | – | – | 4.40 | > 40 | > 40 | 9.5 | O=C(/C=C/c1cc(C(=O)c2ccccc2)cn1Cc1ccc(F)cc1)CC(=O)C(=O)O | < 4.40 | 5.05 | Activity [11]: Non-toxic; Activity [12]: Active; Activity [13]: Active; Activity [24]: Active; Activity [15]: Non-toxic; Activity [16]: 30%; Activity [17]: 44% |
